HSF1 inhib – HSF1 inhibition; NIH3T3-HGL HSE-luciferase, MG132-induced, luminescence 8 h; hits give low values; activity change, negative = inhibition, % at 7.5 µM (by protocol); AID 2098; hit rate 0.77% among 300,000;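 active = more than half of replicate wells show activity change below -50%, luminescence cut by over half; inconclusive = some wells, but at most half, below -50%; inactive = no replicate well below -50%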;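 note: luciferase reports HSF-1 transcriptional activity via heat shock element; 0% = median of DMSO wells and -100% = zero luminescence signal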
NS3 helicase inh – blocks Hepatitis C virus NS3 helicase unwinding; inhibition, % at 10.9 µM; NS3 helicase DNA unwinding, Cy5 molecular beacon fluorescence; hit rate 0.56% among 290,000;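 active = inhibition above the mean of all tested compounds plus 3 SD, set per campaign, cut at about 35% in these data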;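 note: 0% = DMSO wells and 100% = thioflavine S control wells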
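Assay system: hepatitis C virus NS3 helicase domain fragment enzyme. Also added: annealed dual-labelled DNA beacon duplex, ATP-started. Timing: 1 h reaction at 25 °C, ATP-initiated. Technique: Cy5 fluorescence at 0 and 60 min, beacon hairpin quenching. Evaluation: % inhibition of unwinding. Replication: one well per compound.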
HSF-1 act – increases HSF-1 driven luciferase reporter signal; activation, % at 9 µM; hit rate 1.7% among 300,000; NIH3T3-HGL HSF-1 luciferase reporter, MG132, 8 h; 100% = twice DMSO control signal;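 active = mean replicate activation of at least 50% with a set share of replicates each reaching 50%; inconclusive = only one of those two conditions met; inactive = mean below 50% and too few replicates reaching it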;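 note: 0% = median of the neutral control wells and 100% = twice that signal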
HSP90 refold inh – HSP90 refolding inhibition in rabbit reticulocyte lysate. luciferase refolding luminescence, 3 h. inhibition, % at 5.6 µM. hit rate 0.91% among 290,000;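 active = inhibition above the screen-wide mean plus 3 SD, computed separately per campaign, cut at about 16% in these data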;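 note: 0% = DMSO wells and 100% = 60 µM geldanamycin wells; inhibitors lower the luminescence because luciferase stays unfolded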
Lipid droplet – hepatic lipid droplet formation modulation. hit rate 0.4% among 240,000. AID 1656. inhibition, % at 6.5 µM. AML12 mouse hepatocytes, oleate lipid droplets, BODIPY imaging;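 active = lipid droplet intensity inhibited by at least 50%, with more than 500 cells counted; inconclusive = wells with under 300 cells, treated as cytotoxic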
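Material: mouse AML12 hepatocyte cell line, fixed after treatment; Timing: compound with oleate, overnight; Technique: high-content imaging of BODIPY-stained droplets and DAPI nuclei; Probe or stimulus: oleate, 100 µM final; Dosing: compound at 6.5 µM only.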
Numbers without * were called inactive; u = inconclusive; x = no result given. Sampled rows, rich in hits. Any-hit rate of the full collection: about 3.8%.

SMILES | HSF1 inhib | NS3 helicase inh | HSF-1 act | HSP90 refold inh | Lipid droplet
Cn1c(C(=O)Nc2ccc3c(c2)OCO3)cc2sccc21 | 31.0 | -0.1 | 65.8* | -6.2 | x
CN(Cc1ccccc1)C1CCN(Cc2ccccc2[N+](=O)[O-])CC1 | -4.5 | -2.0 | -2.3 | 8.4 | -3.9
Cc1nn(-c2ccccc2)c(C)c1NC(=O)COC(=O)c1cc(Br)ccc1O | -17.8 | x | -21.9 | x | x
COc1cc(/C=C(\C#N)c2ccccn2)ccc1OCc1ccc(Cl)cc1 | 18.1 | -9.0 | 67.5* | 4.6 | 5.1
O=C(Nc1ccc(N2CCOCC2)c(Cl)c1)c1cccnc1Cl | 2.3 | -3.4 | 1.7 | -2.1 | -9.6
Cc1cccc(NC(=O)COc2ccc(Br)cc2/C=N/O)c1 | 64.6 | 4.3 | 106.9* | -4.5 | -9.7
Nc1ccc(-c2nc3ccccc3o2)cc1 | 19.8 | -0.7 | 24.6 | 16.8* | 2.7
Cc1ccc(S(=O)(=O)NCC(c2ccco2)S(=O)(=O)c2ccccc2)cc1 (centres undefined) | -2.2 | x | 4.6 | x | x
CN(C)CCNC(=O)Nc1ccc(F)cc1F | 2.6 | 1.0 | 12.2 | 0.2 | -1.3
O=C(COC(=O)Cc1cccs1)Nc1ccc(OC(F)(F)F)cc1 | -3.4 | x | -2.4 | x | x
CCCCCCCN(C(=O)CCl)c1ccccc1C | 33.9 | 11.2 | 93.8* | 3.9 | -0.7
O=C(NC(Cc1c[nH]c2ccccc12)C(=O)O)c1ccc(F)cc1 (centres undefined) | -4.3 | 4.7 | 9.4 | 1.3 | 4.9
Cc1ccc(C(=O)NC(=C(Cl)Cl)S(=O)(=O)c2ccccc2)cc1 | 52.2 | 2.1 | 113.0* | 0.8 | -25.4
C(=N\Nc1nc(N2CCOCC2)nc(N2CCOCC2)n1)/c1ccncc1 | 2.0 | 4.3 | 6.2 | -3.6 | -1.2
O=C(Nc1ccccc1)c1sc(N2CCOCC2)nc1-c1ccccc1 | -6.4 | -6.4 | 25.9 | 0.6 | 1.5
NC(=O)c1cc2ccccc2oc1=NCc1ccccc1 | 8.1 | 0.0 | 38.8 | -1.9 | x
CCc1nnc(NC(=O)C2CCC(CNc3c(N4CCC(C)CC4)c(=O)c3=O)CC2)s1 (centres undefined) | -4.0 | -2.4 | -16.0 | -5.9 | -11.8
S=c1[nH]cc(Cc2ccccc2)s1 | 26.8 | 3.8 | 60.4* | 9.5 | 3.1
Nc1nn2cc(-c3ccccc3)nc2c2ccccc12 | 30.4 | 12.0 | 58.0* | 8.2 | -5.8
CCNC(=O)CNC(=O)c1nn(Cc2ccccc2)c(=O)c2ccccc12 | -70.6* | -4.1 | -76.2 | -0.9 | 0.7
COc1cccc(N/C(SCc2ccccc2C)=C(/C#N)C(=O)NCc2cccs2)c1 | 13.8 | -5.0 | 14.6 | 0.5 | -8.6
COc1cccc(C2CC(c3cccs3)=NN2C(=O)c2ccco2)c1O (centres undefined) | 72.7 | -10.3 | 62.8* | 6.8 | 6.0
CCOc1ccccc1NC(=O)CN1C(=O)COc2ccc(C)cc21 | 10.5 | 11.9 | 5.7 | 0.0 | -0.8
CC(C)(C)c1cc(NC(=O)CCSc2nnc3ccccn23)cc(C(C)(C)C)c1 | 17.4 | -4.9 | 54.3* | -1.3 | x
CCOC(=O)Nc1ccc2c(c1)Sc1ccccc1N2C(=O)CCN1CCOCC1 | 22.1 | -11.7 | 63.0* | 7.1 | x
SMILES | HSF1 inhib | NS3 helicase inh | HSF-1 act | HSP90 refold inh | Lipid droplet
CCCCCN(C(=O)CCC(=O)OCC(=O)c1ccc(C(C)(C)C)cc1)c1c(N)n(CCCC)c(=O)[nH]c1=O | 24.5 | x | 75.7* | x | x
CCOC(=O)c1ccc(NC(=S)N2CCCC(C)C2)cc1 (centres undefined) | 26.2 | -5.5 | 61.9* | 0.5 | 0.8
COc1cc(/C=C/C(=O)c2ccc(Cl)s2)cc(OC)c1O | 128.6 | -9.8 | 173.9* | 4.4 | 5.2
CCN(CC)CCn1c2c(c(SCC(=O)Nc3nc4ccccc4s3)nc1=O)CCC2 | 2.2 | x | 8.4 | x | x
COc1cccc(N/C(SCc2cccc([N+](=O)[O-])c2)=C(/C#N)C(=O)NCc2cccs2)c1 | 25.4 | -11.7 | 75.4* | 3.2 | -57.7
COc1ccc(/C=C(\NC(=O)c2ccccc2)C(=O)N/N=C/c2sccc2C)cc1 | 56.5 | 4.2 | 96.9* | 4.7 | 3.7
CCS(=O)(=O)c1nc(S(=O)(=O)c2ccc(Cl)cc2)c(N2CCC(O)CC2)s1 | -2.6 | 3.6 | 5.0 | -1.7 | -13.4
COc1ccc(NC(=O)C2=C(C)Nc3nc(CCCO)nn3C2c2ccc(OC)c(OC)c2)cc1 (centres undefined) | -1.3 | -2.9 | -2.0 | -0.9 | -27.3
COc1ccccc1NS(=O)(=O)c1ccc(Cl)c(NC(=S)NC(=O)C2CCCC2)c1 | -1.2 | -10.7 | 11.5 | -0.2 | 3.7
CCC(=O)Nc1c(S(=O)(=O)c2ccccc2)c2nc3ccccc3nc2n1C(C)c1ccccc1 (centres undefined) | 41.1 | -2.4 | 82.8* | -2.3 | 15.7
COc1cc(Nc2cccc[n+]2C)cc(OC)c1OC | 2.4 | 1.9 | 0.9 | -0.6 | -2.9
COc1ccc(/C=C/C(=O)c2ccc3c(c2)OCCO3)cc1[N+](=O)[O-] | 21.6 | -0.9 | 24.4 | 3.8 | x
COc1cc(/C=N/OCC(=O)NC2CCCCC2C)ccc1OCc1ccc(Cl)cc1 (centres undefined) | -10.9 | -4.2 | 1.7 | -1.3 | 14.5
BrC(=C\c1ccccc1)/C=N/Nc1nc(N2CCOCC2)nc(N2CCOCC2)n1 | 7.9 | 1.5 | 7.9 | 3.3 | 5.2
CCOC(=O)c1cc(C(=O)OCC)c(=O)[nH]c1SCc1ccccc1 | -0.8 | 12.7 | 23.0 | -2.5 | -17.5
Cc1ccc(C2=NNC(C(O)C(O)C(O)C(C)O)S2)cc1 (centres undefined) | 38.4 | -3.2 | 74.8* | 0.3 | 13.9
c1ccc2c(c1)Cc1cc(CN3CCOCC3)ccc1-2 | 41.0 | -9.0 | 56.4* | 0.4 | -0.9
O=c1c2ccccc2nnn1CSc1ccc2c(c1)OCCO2 | 49.4 | -3.9 | 76.3* | 0.9 | x
COc1ccc(/C=C(\C#N)c2nc3ccccc3[nH]2)cc1O | 59.6 | 20.6 | 84.8* | -2.6 | x
NC(=O)c1cc2cc(Br)ccc2oc1=NCc1ccccc1 | 142.4 | -1.1 | 190.1* | 4.9 | 7.8
Cc1ccc(NC(=O)c2cc3ccccc3oc2=O)cc1S(=O)(=O)N(C)C | -89.3* | -3.2 | -90.7 | 38.4* | 1.1
COc1ccc(-c2nnc(Nc3nc4c(OC)cccc4s3)o2)c(OC)c1 | 46.1 | 0.4 | 60.2* | -0.8 | -8.7
CCOc1ccc(NS(=O)(=O)c2ccc(C(=O)N(C)CC(=O)Nc3ccc(C)cc3)cc2)cc1 | 30.4 | x | 58.8* | x | x
O=C(COc1ccc(F)cc1)N1CCC(Cc2ccccc2)CC1 | -3.8 | -8.5 | -12.1 | 3.5 | -28.0
CC1CCCCN1C(=O)c1cc(-c2ccc(Cl)c(Cl)c2)on1 (centres undefined) | 35.9 | -11.7 | 57.1* | 5.5 | x
SMILES | HSF1 inhib | NS3 helicase inh | HSF-1 act | HSP90 refold inh | Lipid droplet
COc1ccc(CN(C(=O)c2cc(=O)c3ccccc3o2)C2CCS(=O)(=O)C2)cc1 (centres undefined) | -6.2 | 0.9 | -10.7 | 6.1 | 13.6
COc1ccc(C2=NN3C(C2)c2ccccc2OC3c2cccs2)cc1 (centres undefined) | 17.2 | -5.3 | 62.7* | -1.0 | -5.2
O=C(NC(Cc1ccccc1)C(=O)O)C1CCN(S(=O)(=O)c2cccc(C(F)(F)F)c2)CC1 (centres undefined) | 6.1 | 4.3 | 18.5 | -0.1 | 12.1
O=C(CC(c1ccco1)S(=O)(=O)c1ccccc1)c1ccccc1 (centres undefined) | 65.1 | 5.6 | 84.9* | -0.2 | -9.3
COCCCN1CCc2[nH]c(=S)[nH]c(=O)c2C1 | 21.1 | -4.9 | 58.1* | 0.9 | -8.7
COc1ccc(/C(C#N)=C/c2ccccn2)cc1 | 27.4 | 10.3 | 67.6* | 3.8 | 11.5

Bioassay records from PubChem.
